Screens (PubChem)
Sampled rows, rich in hits. Any-hit rate of the full collection: about 11%.
M1 ag = M1 muscarinic receptor agonists, primary screen, CHO-M1 cells, Fluo-4 calcium, agonist mode | B-score at 10 µM | 3% of 64,000 active | Muscarinic acetylcholine receptor M1 | Fluo-4 calcium fluorescence; active compounds read high;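 active = fluorescence rise, raw or as B-score row- and column-corrected plate score, outside the 99.7% band of its plate's samples, either direction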
M1 antag = antagonists of rat M1 muscarinic receptor. Muscarinic acetylcholine receptor M1 (Rattus norvegicus), P08482. CHO-M1 cells, Fluo-4 calcium, ACh EC80 antagonist mode; active compounds read low. B-score at 10 µM. 3.4% of 64,000 active. AID 628, 2007;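 active = calcium fluorescence response, raw or row-and-column corrected B-score, differing from the plate sample mean either way at a set confidence level, mostly lower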
Target sequence (P08482 whole entry, looked up): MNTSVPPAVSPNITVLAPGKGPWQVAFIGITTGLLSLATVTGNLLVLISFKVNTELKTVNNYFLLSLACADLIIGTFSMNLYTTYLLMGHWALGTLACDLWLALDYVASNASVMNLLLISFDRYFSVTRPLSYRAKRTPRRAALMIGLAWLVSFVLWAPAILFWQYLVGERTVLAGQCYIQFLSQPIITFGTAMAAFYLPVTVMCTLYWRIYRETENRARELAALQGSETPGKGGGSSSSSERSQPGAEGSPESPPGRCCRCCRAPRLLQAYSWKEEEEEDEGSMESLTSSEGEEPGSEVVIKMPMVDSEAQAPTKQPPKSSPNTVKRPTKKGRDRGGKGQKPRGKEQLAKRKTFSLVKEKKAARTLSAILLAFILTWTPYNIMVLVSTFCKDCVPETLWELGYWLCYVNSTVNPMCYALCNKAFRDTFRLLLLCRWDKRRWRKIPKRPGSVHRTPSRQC
S1P3 ag = human S1P3 receptor agonists, primary screen, cell-based, primary and confirmation, NFAT-BLA reporter. 0.1% of 60,000 active. Sphingosine 1-phosphate receptor 3 (Homo sapiens), Q99500. activation, % at 4.5 µM. S1P3 NFAT-BLA reporter cells, agonism, FRET ratio; relative to 1 µM S1P, basal subtracted;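 active = activation above the screen-wide mean plus 3 SD, cut at about 4.5% in these data, passing the limit was not always enough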
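Benchmarks: high control 1 µM S1P / System: stable CHO line with human S1P3, Gα16, NFAT-BLA reporter / Dosing: single compound concentration, 4.5 µM final / Timing: 4 h compound at 37 °C, 2 h substrate at RT / Measured by: FRET β-lactamase substrate fluorescence, excitation 405 nm, 460/535 nm emission ratio, background-subtracted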
S1P1 ag-PAM = S1P1 agonists and agonism potentiators, primary screen, cell-based, primary and confirmation screens, CRE-bla reporter | Sphingosine 1-phosphate receptor 1 (Homo sapiens), P21453 | S1P1 CRE-bla cells, forskolin, beta-lactamase FRET, potentiator mode; S1P1 agonist co-added at EC20, 2 nM; 100% = saturating reference agonist, 0% = basal | activation, % at 9.5 µM | 0.57% of 56,000 active | AID 449, 2006;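 active = activation above a cutoff set at the mean activation of all tested compounds plus 3 SD, cut at about 54% in these data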;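 note: forskolin at 4 µM as EC80 and the EC20 agonist is SEW2871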
D1 mod = D1 CRE-luciferase signal change, two-sided – cell-based, HEK293 D1, dopamine EC30, D1 allosteric modulator project, primary screen; AID 641, 2007; 5.9% of 58,000 active; dopamine EC30 potentiation; actives deviate in either direction; B-score at 10 µM; D(1A) dopamine receptor (Homo sapiens), P21728;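 active = luminescence count or its row- and column-corrected plate score outside the 99.7% band of the plate's sample wells, on either side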
D1 PAM confirm = D1 receptor positive allosteric modulators, retest, confirmation, cell-based, HEK293 D1, CRE-luciferase, duplicate. shares compounds with D1 mod. dopamine EC30 potentiation; active compounds read high. luminescence at 10 µM. 88% of 2,200 active. AID 642, 2007;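 active = luminescence in either of two replicates above the same-plate mean plus 3 SD of the low-dose dopamine control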
D1 no dopamine = D1 receptor agonism without dopamine, confirmation, mechanism study for D1 allosteric modulator project, cell-based, HEK293 D1, CRE-luciferase, secondary assay 1. luminescence, no dopamine; active compounds read high. 0.8% of 1,900 active. shares compounds with D1 mod. luminescence at 10 µM. AID 646, 2007; in the data active = luminescence above about 3900
Isoprot counter = alters isoproterenol CRE-luciferase response in HEK293 cells | shares compounds with D1 mod | HEK293 D1 CRE-luciferase, isoproterenol EC30 counter-screen; active compounds read high | luminescence at 10 µM | 63% of 2,200 active | AID 647;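 active = luminescence in either replicate above plate mean of wells with a partly effective reference agonist dose plus 3 SD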;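 note: isoproterenol raises cAMP through native beta-adrenoceptor Gs so signal bypasses D1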
Of the large screens only hits and unclear results are named; the others gave an inactive call (follow-up assays come after a bar, where shown).

CCOC(=O)C(C)Oc1cccc2c(=O)n(CC(=O)NCc3ccco3)ccc12 (centres undefined)	D1 mod 3.3 | D1 PAM confirm 6652 | D1 no dopamine inactive | Isoprot counter inactive
COCCn1c(C2CCCCC2)nc2sc3ccccc3c(=O)c2c1=O	D1 mod 3.4 | D1 PAM confirm 10064 | Isoprot counter inactive
CCOC(=O)C1=C(C)NC2=C(C(=O)CC(C)(C)C2)C1c1cccc(C)n1 (centres undefined)	none
O=C(OCC(=O)N1CCCC1)c1cccs1	none
COc1ccc(-c2c3c(=O)n(C)c(=O)n(C)c3cn2Cc2ccccn2)cc1	none
COc1ccc(-c2nnc(CSc3nc4ccccc4c(=O)n3CC(C)C)o2)cc1OC	D1 mod 5.8 | D1 PAM confirm 6848 | Isoprot counter 3892
Cc1nc2cccc(C(=O)NC3CCCCC3)c2o1	D1 mod 14.1 | D1 PAM confirm 19668 | Isoprot counter 3692
C=CCNc1nc2ccccc2nc1NS(=O)(=O)c1cccs1	D1 mod 6.9 | D1 PAM confirm 11704 | Isoprot counter 2836
CCOC(=O)N1CCN(C(=O)c2ccc(Cl)c(S(=O)(=O)Nc3ccccc3)c2)CC1	D1 mod 6.13 | D1 PAM confirm 15076 | D1 no dopamine inactive | Isoprot counter inactive
CC(C)C1Cc2c(C#N)c(N)sc(=S)c2CO1 (centres undefined)	D1 mod 10 | D1 PAM confirm 21832 | D1 no dopamine inactive | Isoprot counter 4256
CC(C)(C)NS(=O)(=O)c1cccc(S(=O)(=O)c2cccc(S(=O)(=O)NC(C)(C)C)c2)c1	none
CCC(=O)Nc1nonc1-c1nc2ccccc2n1Cc1ccccc1	D1 mod 3.3 | D1 PAM confirm 13704 | D1 no dopamine inactive | Isoprot counter 3656
CC(C)(C)NC(=O)Nc1ccc2nccnc2c1	none
CCOC(=O)N1CCC(NC(=O)c2cccc3c2C(=O)N(Cc2cccnc2)C3)CC1	D1 mod 3.72 | D1 PAM confirm 8400 | D1 no dopamine inactive | Isoprot counter inactive
COc1cc(OC)cc(C(=O)Nc2cccc(C(C)=O)c2)c1	none (no result: S1P3 ag, S1P1 ag-PAM)
CCCSc1nsc(SCCC)c1C(N)=O	D1 mod 4.4 | D1 PAM confirm 9628 | D1 no dopamine inactive | Isoprot counter inactive
CCCCn1nnc(NC(=O)CC23CC4CC(CC(C4)C2)C3)n1	none
CCCNC(=O)NC(C(=O)OC)C12CC3CC(CC(C3)C1)C2 (centres undefined)	none
COC(=O)c1cc(Cc2ccc(N)c(C(=O)OC)c2)ccc1N	D1 mod 3 | D1 PAM confirm 7532 | Isoprot counter 2772
c1ccc(Nc2nc3ccccc3n3cnnc23)cc1	D1 mod 4.2 | D1 PAM confirm 15712 | D1 no dopamine inactive | Isoprot counter inactive
COc1ccc2c(C)c(C(=O)NCC(C)O)oc2c1OC (centres undefined)	D1 mod 7.53 (no result: S1P3 ag, S1P1 ag-PAM) | D1 PAM confirm 11688 | D1 no dopamine inactive | Isoprot counter 3188
COc1ccc(NC(=O)CC2C(=O)N(c3cccc(OC)c3)C(=O)N2C2CCCCC2)cc1 (centres undefined)	none (no result: S1P3 ag, S1P1 ag-PAM)
